Laboratory results: ChEMBL document CHEMBL4152391, “Bile Acid Oligomers and Their Combination with Antibiotics To Combat Bacterial Infections” (J Med Chem, 2018)
Calls of active or inactive are those of the source. No cut-off for these calls is given here.

How the values were obtained:
Pseudomonas aeruginosa = assay: Antibacterial activity against Pseudomonas aeruginosa at 5 to 100 ug after 18 hrs by agar disk-diffusion method; assay type: functional, organism-based
How it was run: (§1)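 Agar disk diffusion per CLSI: compound loaded on sterile 6 mm paper disks, dried, placed on Mueller Hinton agar lawned with bacteria at McFarland 0.5; cefotaxime positive and DMSO solvent controls; 37 °C for 18 h; zone of inhibition diameter measured to nearest whole mm.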

Escherichia coli = assay: Antibacterial activity against Escherichia coli ATCC 25922 at 5 to 100 ug after 18 hrs by agar disk-diffusion method; assay type: functional, organism-based; how it was run: as §1
HEK293 = assay: Cytotoxicity against HEK293 cells assessed as decrease in cell viability at 1 to 200 uM after 24 hrs by Alamar Blue assay; assay type: cell-based; conditions: human, hek293, 24 h
How it was run: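 HEK293 cells in DMEM HG, 10% FBS, 1% pen-strep, 37 °C 5% CO2, passage under 30, used at 80% confluency; seeded 1×10^4/well, after 24 h washed and treated 24 h with 1–200 µM in complete medium; alamar blue (0.15 mg/mL) added for 4 h, absorbance 570 and 600 nm; viability relative to untreated cells as 100%.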

Staphylococcus aureus [1] = assay: Antibacterial activity against Staphylococcus aureus ATCC 29213 at 5 to 100 ug after 18 hrs by agar disk-diffusion method; assay type: functional, organism-based; how it was run: as §1
Staphylococcus aureus [2] = assay: Antibacterial activity against Staphylococcus aureus ATCC 29213 at 30 ug after 18 hrs by agar disk-diffusion method; assay type: functional; how it was run: as §1

| SMILES | Activity (Pseudomonas aeruginosa) | Activity (Escherichia coli) | Activity (HEK293) | Activity (Staphylococcus aureus [1]) | Activity (Staphylococcus aureus [2]) |
| --- | --- | --- | --- | --- | --- |
| CCCCCCCCCCCCCCCC(=O)NCCNCCN | inactive | inactive |  |  |  |
| C[C@H](CCC(=O)NCCN(CCNC(=O)CC[C@@H](C)[C@H]1CC[C@H]2[C@@H]3CC[C@@H]4C[C@H](O)CC[C@]4(C)[C@H]3C[C@H](O)[C@]12C)CCNC(=O)CC[C@@H](C)[C@H]1CC[C@H]2[C@@H]3CC[C@@H]4C[C@H](O)CC[C@]4(C)[C@H]3C[C@H](O)[C@]12C)[C@H]1CC[C@H]2[C@@H]3CC[C@@H]4C[C@H](O)CC[C@]4(C)[C@H]3C[C@H](O)[C@]12C | inactive | inactive | Non-Toxic | inactive |  |
| CC(=O)N(CCNC(=O)CC[C@@H](C)[C@H]1CC[C@H]2[C@@H]3[C@H](O)C[C@@H]4C[C@H](O)CC[C@]4(C)[C@H]3C[C@H](O)[C@]12C)CCNC(=O)CC[C@@H](C)[C@H]1CC[C@H]2[C@@H]3[C@H](O)C[C@@H]4C[C@H](O)CC[C@]4(C)[C@H]3C[C@H](O)[C@]12C | inactive | inactive |  | inactive |  |
| C[C@H](CCC(=O)N1CCCN(C(=O)CC[C@@H](C)[C@H]2CC[C@H]3[C@@H]4[C@H](O)C[C@@H]5C[C@H](O)CC[C@]5(C)[C@H]4C[C@H](O)[C@]23C)CCN(C(=O)CC[C@@H](C)[C@H]2CC[C@H]3[C@@H]4[C@H](O)C[C@@H]5C[C@H](O)CC[C@]5(C)[C@H]4C[C@H](O)[C@]23C)CCCN(C(=O)CC[C@@H](C)[C@H]2CC[C@H]3[C@@H]4[C@H](O)C[C@@H]5C[C@H](O)CC[C@]5(C)[C@H]4C[C@H](O)[C@]23C)CC1)[C@H]1CC[C@H]2[C@@H]3[C@H](O)C[C@@H]4C[C@H](O)CC[C@]4(C)[C@H]3C[C@H](O)[C@]12C | inactive | inactive | Non-Toxic | inactive |  |
| C[C@H](CCC(=O)NCCN(CCNC(=O)CC[C@@H](C)[C@H]1CC[C@H]2[C@@H]3[C@H](O)C[C@@H]4C[C@H](O)CC[C@]4(C)[C@H]3C[C@H](O)[C@]12C)CCNC(=O)CC[C@@H](C)[C@H]1CC[C@H]2[C@@H]3[C@H](O)C[C@@H]4C[C@H](O)CC[C@]4(C)[C@H]3C[C@H](O)[C@]12C)[C@H]1CC[C@H]2[C@@H]3[C@H](O)C[C@@H]4C[C@H](O)CC[C@]4(C)[C@H]3C[C@H](O)[C@]12C | inactive | inactive | Non-Toxic | inactive |  |
| C[C@H](CCC(=O)NCCNC(=O)CC[C@@H](C)[C@H]1CC[C@H]2[C@@H]3CC[C@@H]4C[C@H](O)CC[C@]4(C)[C@H]3C[C@H](O)[C@]12C)[C@H]1CC[C@H]2[C@@H]3CC[C@@H]4C[C@H](O)CC[C@]4(C)[C@H]3C[C@H](O)[C@]12C | inactive | inactive | Non-Toxic |  | inactive |
| CCCCCCCCCCCCCCCC(=O)NCCNCCNC(=O)CC[C@@H](C)[C@H]1CC[C@H]2[C@@H]3[C@H](O)C[C@@H]4C[C@H](O)CC[C@]4(C)[C@H]3C[C@H](O)[C@]12C | inactive | inactive |  | inactive |  |
| CC(C)(C)OC(=O)NCCN(CCN)C(=O)OC(C)(C)C | inactive | inactive |  |  |  |
| C[C@H](CCC(=O)NCCN(CCN(CCNC(=O)CC[C@@H](C)[C@H]1CC[C@H]2[C@@H]3[C@H](O)C[C@@H]4C[C@H](O)CC[C@]4(C)[C@H]3C[C@H](O)[C@]12C)C(=O)OC(C)(C)C)C(=O)OC(C)(C)C)[C@H]1CC[C@H]2[C@@H]3[C@H](O)C[C@@H]4C[C@H](O)CC[C@]4(C)[C@H]3C[C@H](O)[C@]12C | inactive | inactive |  | inactive |  |
| C[C@H](CCC(=O)NCCCCCNC(=O)CC[C@@H](C)[C@H]1CC[C@H]2[C@@H]3[C@H](O)C[C@@H]4C[C@H](O)CC[C@]4(C)[C@H]3C[C@H](O)[C@]12C)[C@H]1CC[C@H]2[C@@H]3[C@H](O)C[C@@H]4C[C@H](O)CC[C@]4(C)[C@H]3C[C@H](O)[C@]12C | inactive | inactive |  | inactive |  |
| C[C@H](CCC(=O)NCCCNC(=O)CC[C@@H](C)[C@H]1CC[C@H]2[C@@H]3CC[C@@H]4C[C@H](O)CC[C@]4(C)[C@H]3C[C@H](O)[C@]12C)[C@H]1CC[C@H]2[C@@H]3CC[C@@H]4C[C@H](O)CC[C@]4(C)[C@H]3C[C@H](O)[C@]12C | inactive | inactive | Non-Toxic |  | inactive |
| CCCCCCCCCCCCCCCC(=O)NCCN(CCNC(=O)OC(C)(C)C)C(=O)OC(C)(C)C | inactive | inactive |  |  |  |
| CCCCCCCCCCCCCCCC(=O)N(CCNC(=O)CC[C@@H](C)[C@H]1CC[C@H]2[C@@H]3[C@H](O)C[C@@H]4C[C@H](O)CC[C@]4(C)[C@H]3C[C@H](O)[C@]12C)CCNC(=O)CC[C@@H](C)[C@H]1CC[C@H]2[C@@H]3[C@H](O)C[C@@H]4C[C@H](O)CC[C@]4(C)[C@H]3C[C@H](O)[C@]12C | inactive | inactive |  | inactive |  |
| C[C@H](CCC(=O)NCCCNC(=O)CC[C@@H](C)[C@H]1CC[C@H]2[C@@H]3[C@H](O)C[C@@H]4C[C@H](O)CC[C@]4(C)[C@H]3C[C@H](O)[C@]12C)[C@H]1CC[C@H]2[C@@H]3[C@H](O)C[C@@H]4C[C@H](O)CC[C@]4(C)[C@H]3C[C@H](O)[C@]12C | inactive | inactive | Non-Toxic |  | inactive |
| C[C@H](CCC(=O)NCCNC(=O)CC[C@@H](C)[C@H]1CC[C@H]2[C@@H]3[C@H](O)C[C@@H]4C[C@H](O)CC[C@]4(C)[C@H]3C[C@H](O)[C@]12C)[C@H]1CC[C@H]2[C@@H]3[C@H](O)C[C@@H]4C[C@H](O)CC[C@]4(C)[C@H]3C[C@H](O)[C@]12C | inactive | inactive | Non-Toxic |  | inactive |
| C[C@H](CCC(=O)NCCNCCNC(=O)CC[C@@H](C)[C@H]1CC[C@H]2[C@@H]3CC[C@@H]4C[C@H](O)CC[C@]4(C)[C@H]3C[C@H](O)[C@]12C)[C@H]1CC[C@H]2[C@@H]3CC[C@@H]4C[C@H](O)CC[C@]4(C)[C@H]3C[C@H](O)[C@]12C | inactive | inactive |  |  | inactive |
